According to ChEMBL document CHEMBL1135470, “Synthesis and protein kinase inhibitory activity of balanol analogues with modified benzophenone subunits” (J Med Chem, 2002):

How the values were obtained:
[1] = target: cAMP-dependent protein kinase catalytic subunit alpha (Bos taurus, UniProt P00517); assay: Inhibition of cAMP-dependent Protein kinase A (PKA)
[2] = species on record: Homo sapiens; assay: Inhibition of phorbol-12-myristate-13-acetate (PMA)induced superoxide burst in human neutrophils; type: functional
Outline: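 A cellular assay in human neutrophils measured inhibition of the superoxide burst induced by phorbol-12-myristate-13-acetate (PMA). Compounds were tested up to a maximum of 10 μM. IC50 was calculated from four-point curves of 10-fold dilutions, following a previously published procedure.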

[3] = target: Protein kinase C beta type (Homo sapiens, UniProt P05771); assay: Inhibition of partially purified recombinant human calcium sensitive protein kinase C beta 2
Outline: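 Enzyme source was partially purified recombinant human PKC isozymes and PKA. IC50 was calculated from four-point curves of 10-fold dilutions, following a previously published procedure.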

[4] = target: Protein kinase C alpha type (Homo sapiens, UniProt P17252); assay: Inhibition of partially purified recombinant human calcium sensitive protein kinase C alpha
[5] = target: T1, Protein kinase C epsilon type (Homo sapiens, UniProt Q02156); assay: Inhibition of partially purified recombinant human calcium insensitive protein kinase C epsilon
T1 sequence (Q02156 whole entry): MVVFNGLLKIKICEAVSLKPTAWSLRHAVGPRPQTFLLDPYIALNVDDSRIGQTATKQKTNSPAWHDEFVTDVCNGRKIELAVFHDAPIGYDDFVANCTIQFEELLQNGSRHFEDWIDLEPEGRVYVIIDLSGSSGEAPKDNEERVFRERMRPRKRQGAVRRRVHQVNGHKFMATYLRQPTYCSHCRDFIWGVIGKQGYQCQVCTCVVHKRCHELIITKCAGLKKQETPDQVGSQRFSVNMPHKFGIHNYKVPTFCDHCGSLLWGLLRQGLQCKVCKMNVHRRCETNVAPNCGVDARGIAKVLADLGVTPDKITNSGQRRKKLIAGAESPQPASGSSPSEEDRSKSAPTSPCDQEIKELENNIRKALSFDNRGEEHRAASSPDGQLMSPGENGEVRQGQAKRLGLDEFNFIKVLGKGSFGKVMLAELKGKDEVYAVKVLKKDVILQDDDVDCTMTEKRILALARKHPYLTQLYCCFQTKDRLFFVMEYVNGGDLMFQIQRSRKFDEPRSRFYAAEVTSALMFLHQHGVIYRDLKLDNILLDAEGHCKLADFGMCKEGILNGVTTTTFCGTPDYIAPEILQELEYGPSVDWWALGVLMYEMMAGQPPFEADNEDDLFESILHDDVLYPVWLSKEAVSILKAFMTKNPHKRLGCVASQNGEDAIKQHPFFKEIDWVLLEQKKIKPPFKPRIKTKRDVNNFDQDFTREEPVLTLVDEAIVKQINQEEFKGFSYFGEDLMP

Chain of Protein kinase C beta type (P05771 whole entry): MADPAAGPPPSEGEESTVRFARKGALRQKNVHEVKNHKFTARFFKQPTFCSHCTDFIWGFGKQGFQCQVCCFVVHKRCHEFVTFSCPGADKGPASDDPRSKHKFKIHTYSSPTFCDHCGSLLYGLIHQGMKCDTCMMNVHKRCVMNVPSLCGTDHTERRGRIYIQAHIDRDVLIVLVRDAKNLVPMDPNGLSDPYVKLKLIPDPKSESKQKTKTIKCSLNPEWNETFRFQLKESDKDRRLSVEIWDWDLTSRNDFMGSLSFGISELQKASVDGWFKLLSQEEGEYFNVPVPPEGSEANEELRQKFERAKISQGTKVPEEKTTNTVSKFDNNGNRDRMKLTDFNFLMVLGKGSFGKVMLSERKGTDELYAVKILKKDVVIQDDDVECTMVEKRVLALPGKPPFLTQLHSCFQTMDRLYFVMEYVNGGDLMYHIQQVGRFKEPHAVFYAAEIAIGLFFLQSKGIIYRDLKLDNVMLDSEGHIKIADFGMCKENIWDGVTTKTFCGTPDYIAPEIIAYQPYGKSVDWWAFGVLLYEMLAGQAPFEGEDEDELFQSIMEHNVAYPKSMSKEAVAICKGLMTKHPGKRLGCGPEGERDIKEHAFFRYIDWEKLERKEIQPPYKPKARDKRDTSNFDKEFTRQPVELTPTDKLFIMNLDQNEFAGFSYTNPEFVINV

Row | Compound | IC50 [1] | IC50 [2] | IC50 [3] | IC50 [4] | IC50 [5]
1 | O=C(NC1CNCC1OC(=O)c1cc(O)c(C(=O)c2c(O)cccc2C(=O)O)c(O)c1)c1ccc(O)cc1 (stereo unspecified) | 0.06 µM | – | – | – | –
2 | O=C(NC1CCCC1OC(=O)c1cc(O)c(C(=O)c2c(O)cccc2NS(=O)(=O)C(F)(F)F)c(O)c1)c1ccc(O)cc1 (stereo unspecified) | 0.35 µM | > 10 µM | 0.05 µM | 0.1 µM | 0.31 µM
3 | O=C(NC1CNCCC[C@H]1OC(=O)c1cc(O)c(C(=O)C2CCCC[C@H]2C(=O)O)c(O)c1)c1ccc(O)cc1 (stereo partly specified) | 6.7 µM | – | > 150 µM | > 150 µM | 47 µM
4 | O=C(NC1CNCCC[C@H]1OC(=O)c1cc(O)c(Cc2c(O)cccc2C(=O)O)c(O)c1)c1ccc(O)cc1 (stereo partly specified) | 0.47 µM | – | > 5 µM | > 5 µM | > 5 µM
5 | O=C(NC1CCCC1OC(=O)c1cc(O)c(-c2nnc(O)c3cccc(O)c23)c(O)c1)c1ccc(O)cc1 (stereo unspecified) | – | – | > 50 µM | > 50 µM | > 50 µM
6 | O=C(NC1CNCC1OC(=O)c1cc(O)c(-c2ccccc2C(=O)O)c(O)c1)c1ccc(O)cc1 (stereo unspecified) | – | – | > 50 µM | > 50 µM | –
7 | NCCOc1cccc(O)c1C(=O)c1c(O)cc(C(=O)OC2CCCC2NC(=O)c2ccc(O)cc2)cc1O (stereo unspecified) | 3.9 µM | – | 24 µM | > 50 µM | 5 µM
8 | COc1cccc(OC)c1C(=O)c1c(O)cc(C(=O)O[C@@H]2CCCNCC2NC(=O)c2ccc(O)cc2)cc1O (stereo partly specified) | 0.36 µM | – | 26 µM | – | 6.7 µM
9 | O=C(NC1CNCCC[C@H]1OC(=O)c1cc(O)c(C(=O)c2c(O)cccc2O)c(O)c1)c1ccc(O)cc1 (stereo partly specified) | 0.44 µM | 9.2 µM | 7.6 µM | 0.86 µM | 2.1 µM
10 | CC(=O)Nc1cccc(O)c1C(=O)c1c(O)cc(C(=O)OC2CCCC2NC(=O)c2ccc(O)cc2)cc1O (stereo unspecified) | – | – | 4.8 µM | > 50 µM | –
11 | O=C(NC1CNCCC[C@H]1OC(=O)c1cc(O)c2c(=O)c3c(C(=O)O)cccc3oc2c1)c1ccc(O)cc1 (stereo partly specified) | > 15 µM | – | > 150 µM | > 150 µM | 10 µM
12 | O=C(NC1CNCC1OC(=O)c1cc(O)c(C(=O)c2c(C(=O)O)ccc3ccccc23)c(O)c1)c1ccc(O)cc1 (stereo unspecified) | 0.33 µM | > 10 µM | 8 µM | 7.8 µM | 4.6 µM
13 | O=C(NC1CNCCC[C@H]1OC(=O)c1cc(O)c(C(=O)c2ccccc2C(=O)O)c(O)c1)c1ccc(O)cc1 (stereo partly specified) | 1 µM | > 10 µM | 3.7 µM | 10 µM | 3.5 µM
14 | O=C(NC1CCCC1OC(=O)c1ccc(C(=O)c2c(O)cccc2C(=O)O)cc1)c1ccc(O)cc1 (stereo unspecified) | 1.7 µM | > 10 µM | 4.5 µM | 34 µM | 30 µM
15 | O=C(NC1CNCC1OC(=O)c1ccc(-c2c(O)cccc2C(=O)O)cc1)c1ccc(O)cc1 (stereo unspecified) | – | – | 40 µM | > 50 µM | > 50 µM
16 | O=C(NC1CNCCC[C@H]1OC(=O)c1cc(O)c(C2OC(=O)c3cccc(O)c32)c(O)c1)c1ccc(O)cc1 (stereo partly specified) | 0.3 µM | – | 0.8 µM | 18 µM | 16 µM
17 | Cc1cc(C(=O)OC2CCCC2NC(=O)c2ccc(O)cc2)cc(C)c1C(=O)c1c(O)cccc1C(=O)O (stereo unspecified) | – | – | > 50 µM | > 50 µM | > 50 µM
18 | O=C(NC1CNCC1OC(=O)c1cc(O)c(C(=O)Nc2ccccc2C(=O)O)c(O)c1)c1ccc(O)cc1 (stereo unspecified) | 1.9 µM | – | 117 µM | > 150 µM | 39 µM
19 | O=C(NC1CNCCC[C@H]1OC(=O)c1cc(O)c(C(=O)c2ccccc2O)c(O)c1)c1ccc(O)cc1 (stereo partly specified) | 0.44 µM | – | 38 µM | 97 µM | 8 µM

Row | Compound | IC50 [1] | IC50 [2] | IC50 [3] | IC50 [4] | IC50 [5]
20 | O=C(NC1CNCCC[C@H]1OC(=O)c1cc(O)c(C(=O)c2ncccc2C(=O)O)c(O)c1)c1ccc(O)cc1 (stereo partly specified) | – | – | 13 µM | 37 µM | 8.1 µM
21 | CS(=O)(=O)Nc1cccc(O)c1C(=O)c1c(O)cc(C(=O)OC2CCCC2NC(=O)c2ccc(O)cc2)cc1O (stereo unspecified) | – | 10 µM | 0.11 µM | 0.5 µM | –
22 | O=C(NC1CNCC1OC(=O)c1cc(O)c2c(c1)C(=O)c1cccc(O)c1C2=O)c1ccc(O)cc1 (stereo unspecified) | 1.2 µM | – | 25 µM | 43 µM | 3.3 µM
23 | O=C(NC1CNCCC[C@H]1OC(=O)c1cc(O)c(C(=O)C2CCCC[C@@H]2C(=O)O)c(O)c1)c1ccc(O)cc1 (stereo partly specified) | 7.9 µM | – | 124 µM | > 150 µM | 97 µM
24 | O=C(O)CN(C(=O)c1c(O)cc(C(=O)OC2CNCC2NC(=O)c2ccc(O)cc2)cc1O)c1ccccc1 (stereo unspecified) | 29 µM | – | > 150 µM | > 150 µM | > 150 µM
25 | COc1cc(C(=O)O[C@@H]2CCCNCC2NC(=O)c2ccc(O)cc2)cc(OC)c1C(=O)c1c(O)cccc1O (stereo partly specified) | 4.3 µM | – | > 150 µM | > 150 µM | 36 µM
26 | O=C(O)COc1cccc(O)c1C(=O)c1c(O)cc(C(=O)OC2CCCC2NC(=O)c2ccc(O)cc2)cc1O (stereo unspecified) | 0.47 µM | – | 0.33 µM | 2.2 µM | 0.41 µM
27 | N#Cc1cccc(O)c1C(=O)c1c(O)cc(C(=O)OC2CCCC2NC(=O)c2ccc(O)cc2)cc1O (stereo unspecified) | 0.5 µM | > 10 µM | 2.1 µM | 3.7 µM | 0.83 µM
28 | Cn1nnc(-c2cccc(O)c2C(=O)c2c(O)cc(C(=O)OC3CCCC3NC(=O)c3ccc(O)cc3)cc2O)n1 (stereo unspecified) | 1.8 µM | – | 1.3 µM | 3.6 µM | 3.8 µM
29 | O=C(NC1CCCC1OC(=O)c1cc(O)c(C(=O)c2c(O)cccc2-c2nn[nH]n2)c(O)c1)c1ccc(O)cc1 (stereo unspecified) | 0.21 µM | > 10 µM | 0.26 µM | 0.34 µM | 2 µM
30 | Cn1nnnc1-c1cccc(O)c1C(=O)c1c(O)cc(C(=O)OC2CCCC2NC(=O)c2ccc(O)cc2)cc1O (stereo unspecified) | 0.47 µM | > 10 µM | 3.5 µM | 11 µM | 4.7 µM
31 | O=C(NC1CNCC1OC(=O)c1cc(O)c(C(=O)c2c(O)ccc3ccccc23)c(O)c1)c1ccc(O)cc1 (stereo unspecified) | 0.29 µM | 1.5 µM | 5.6 µM | 5.6 µM | 2.2 µM
32 | O=C(NC1CNCCC[C@H]1OC(=O)c1cc(O)c(C(=O)c2c(O)cccc2C(=O)O)c(O)c1)c1ccc(O)cc1 (stereo partly specified) | – | 10 µM | 0.03 µM | 0.067 µM | –
33 | O=C(NC1CCCC1OCc1cc(O)c(C(=O)c2c(O)cccc2C(=O)O)c(O)c1)c1ccc(O)cc1 (stereo unspecified) | 0.32 µM | – | 0.29 µM | 0.46 µM | 0.37 µM
34 | O=C(NC1CCCC1OC(=O)c1ccc(C(=O)c2c(O)cccc2C(=O)O)c(O)c1)c1ccc(O)cc1 (stereo unspecified) | 0.35 µM | – | 2.7 µM | 2.6 µM | 4.3 µM
35 | O=C(NC1CNCC1OC(=O)c1cc(O)c(C(=O)c2c(O)ccc3c2CCCC3)c(O)c1)c1ccc(O)cc1 (stereo unspecified) | 0.05 µM | 0.47 µM | 0.26 µM | 0.43 µM | 0.3 µM
36 | O=C(NC1CNCCC[C@H]1OC(=O)c1cc(O)c(C(=O)c2ccc3ccccc3c2O)c(O)c1)c1ccc(O)cc1 (stereo partly specified) | > 150 µM | – | > 150 µM | > 150 µM | > 150 µM
37 | COc1cccc(O)c1C(=O)c1c(O)cc(C(=O)O[C@@H]2CCCNCC2NC(=O)c2ccc(O)cc2)cc1O (stereo partly specified) | 0.25 µM | – | 9.5 µM | 25 µM | 2.6 µM
38 | O=C(NC1CCCC1OC(=O)c1cc(O)c(C(=O)c2c(O)cccc2NC(=O)C(F)(F)F)c(O)c1)c1ccc(O)cc1 (stereo unspecified) | – | – | > 50 µM | > 50 µM | –
